Values belong to the compound of their own block, whether it stands above or below them.
Legend:
[1] = target: T1, Interleukin-1 receptor-associated kinase 4 (Homo sapiens) (UniProt Q9NWZ3); assay: Inhibition of human recombinant IRAK4 at 500 nM related to control ULK1
T1 sequence (whole entry): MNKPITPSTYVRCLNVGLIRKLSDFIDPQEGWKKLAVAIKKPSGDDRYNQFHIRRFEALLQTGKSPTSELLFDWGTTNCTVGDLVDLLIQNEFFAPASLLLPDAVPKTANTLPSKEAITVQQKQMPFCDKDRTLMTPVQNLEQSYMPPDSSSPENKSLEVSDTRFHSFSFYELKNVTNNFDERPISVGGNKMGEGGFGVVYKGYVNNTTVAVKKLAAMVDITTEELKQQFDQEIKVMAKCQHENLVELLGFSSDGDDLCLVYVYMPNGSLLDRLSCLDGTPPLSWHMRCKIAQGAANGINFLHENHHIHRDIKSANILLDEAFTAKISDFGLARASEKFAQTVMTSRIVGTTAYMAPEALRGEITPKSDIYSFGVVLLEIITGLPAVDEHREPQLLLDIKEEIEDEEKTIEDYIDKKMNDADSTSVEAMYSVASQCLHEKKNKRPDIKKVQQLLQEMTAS

[2] = target: Tyrosine-protein kinase Fes/Fps (Homo sapiens) (UniProt P07332); assay: Inhibition of human recombinant FES at 500 nM related to control ULK1
[3] = target: T2, Serine/threonine-protein kinase Sgk2 (Homo sapiens) (UniProt Q9HBY8); assay: Inhibition of human recombinant SGK2 at 500 nM in presence of ATP by radiometric assay relative to control
T2 sequence (whole entry): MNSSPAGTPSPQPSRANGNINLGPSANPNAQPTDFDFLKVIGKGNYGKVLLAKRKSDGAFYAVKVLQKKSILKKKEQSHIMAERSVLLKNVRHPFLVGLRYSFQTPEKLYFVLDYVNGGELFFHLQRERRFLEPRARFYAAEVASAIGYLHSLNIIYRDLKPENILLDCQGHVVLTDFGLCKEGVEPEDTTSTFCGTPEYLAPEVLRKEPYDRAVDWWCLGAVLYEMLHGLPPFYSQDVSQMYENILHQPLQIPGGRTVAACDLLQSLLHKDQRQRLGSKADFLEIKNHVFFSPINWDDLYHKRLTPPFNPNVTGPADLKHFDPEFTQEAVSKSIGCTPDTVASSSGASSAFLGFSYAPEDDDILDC

[4] = target: Serine/threonine-protein kinase MARK2 (Homo sapiens) (UniProt Q7KZI7); assay: Inhibition of human recombinant MARK2 at 500 nM in presence of ATP by radiometric assay relative to control
[5] = target: Serine/threonine-protein kinase SBK1 (Homo sapiens) (UniProt Q52WX2); assay: Inhibition of human recombinant SBK1 at 15 nM related to control ULK1
Serine/threonine-protein kinase SBK1 (Homo sapiens), sequence (Q52WX2 whole entry): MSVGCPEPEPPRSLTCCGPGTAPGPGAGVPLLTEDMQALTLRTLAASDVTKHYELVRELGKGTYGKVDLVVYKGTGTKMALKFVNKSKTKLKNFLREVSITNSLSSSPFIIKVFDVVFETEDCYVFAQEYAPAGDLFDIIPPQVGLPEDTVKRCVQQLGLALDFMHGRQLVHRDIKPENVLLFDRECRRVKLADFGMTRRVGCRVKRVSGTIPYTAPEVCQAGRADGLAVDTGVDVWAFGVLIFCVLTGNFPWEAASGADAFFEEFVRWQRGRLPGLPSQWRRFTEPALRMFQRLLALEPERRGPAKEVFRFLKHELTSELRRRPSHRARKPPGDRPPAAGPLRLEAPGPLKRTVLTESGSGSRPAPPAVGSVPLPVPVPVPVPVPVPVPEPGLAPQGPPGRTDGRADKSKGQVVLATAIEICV

[6] = target: Mitogen-activated protein kinase kinase kinase 9 (Homo sapiens) (UniProt P80192); assay: Inhibition of human recombinant MLK1 at 15 nM in presence of ATP by radiometric assay relative to control
Mitogen-activated protein kinase kinase kinase 9 (Homo sapiens), sequence (P80192 whole entry, looked up): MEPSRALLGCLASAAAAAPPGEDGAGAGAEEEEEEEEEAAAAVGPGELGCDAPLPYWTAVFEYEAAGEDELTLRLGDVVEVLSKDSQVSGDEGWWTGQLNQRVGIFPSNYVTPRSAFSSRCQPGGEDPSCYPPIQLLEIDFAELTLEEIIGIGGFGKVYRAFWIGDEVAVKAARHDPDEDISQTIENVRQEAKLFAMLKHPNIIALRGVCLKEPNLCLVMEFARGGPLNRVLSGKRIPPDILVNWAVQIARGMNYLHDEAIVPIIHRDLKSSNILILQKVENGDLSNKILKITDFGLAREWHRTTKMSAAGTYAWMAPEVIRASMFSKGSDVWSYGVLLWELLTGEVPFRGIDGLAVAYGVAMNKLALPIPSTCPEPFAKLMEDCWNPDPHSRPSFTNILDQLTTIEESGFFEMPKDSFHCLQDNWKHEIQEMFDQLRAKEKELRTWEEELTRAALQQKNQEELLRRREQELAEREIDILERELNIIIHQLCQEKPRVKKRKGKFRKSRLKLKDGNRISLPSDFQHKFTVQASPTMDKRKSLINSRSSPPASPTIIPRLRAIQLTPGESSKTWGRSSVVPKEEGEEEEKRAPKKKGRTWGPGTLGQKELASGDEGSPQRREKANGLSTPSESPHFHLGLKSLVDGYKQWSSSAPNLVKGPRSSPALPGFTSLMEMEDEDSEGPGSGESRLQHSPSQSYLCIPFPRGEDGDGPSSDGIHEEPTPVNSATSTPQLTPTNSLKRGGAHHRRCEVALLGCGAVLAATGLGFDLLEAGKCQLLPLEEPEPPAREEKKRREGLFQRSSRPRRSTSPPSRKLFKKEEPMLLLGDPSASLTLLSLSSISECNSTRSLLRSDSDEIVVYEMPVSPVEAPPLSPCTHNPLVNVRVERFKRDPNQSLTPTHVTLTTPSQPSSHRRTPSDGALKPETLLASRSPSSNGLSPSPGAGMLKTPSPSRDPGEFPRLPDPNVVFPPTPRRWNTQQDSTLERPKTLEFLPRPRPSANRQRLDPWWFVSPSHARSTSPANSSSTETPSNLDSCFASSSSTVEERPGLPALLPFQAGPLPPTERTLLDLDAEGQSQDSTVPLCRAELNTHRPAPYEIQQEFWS

[7] = target: Macrophage colony-stimulating factor 1 receptor (Homo sapiens) (UniProt P07333); assay: Inhibition of human recombinant FMS at 15 nM in presence of ATP by radiometric assay relative to control
Macrophage colony-stimulating factor 1 receptor (Homo sapiens), sequence (P07333 whole entry): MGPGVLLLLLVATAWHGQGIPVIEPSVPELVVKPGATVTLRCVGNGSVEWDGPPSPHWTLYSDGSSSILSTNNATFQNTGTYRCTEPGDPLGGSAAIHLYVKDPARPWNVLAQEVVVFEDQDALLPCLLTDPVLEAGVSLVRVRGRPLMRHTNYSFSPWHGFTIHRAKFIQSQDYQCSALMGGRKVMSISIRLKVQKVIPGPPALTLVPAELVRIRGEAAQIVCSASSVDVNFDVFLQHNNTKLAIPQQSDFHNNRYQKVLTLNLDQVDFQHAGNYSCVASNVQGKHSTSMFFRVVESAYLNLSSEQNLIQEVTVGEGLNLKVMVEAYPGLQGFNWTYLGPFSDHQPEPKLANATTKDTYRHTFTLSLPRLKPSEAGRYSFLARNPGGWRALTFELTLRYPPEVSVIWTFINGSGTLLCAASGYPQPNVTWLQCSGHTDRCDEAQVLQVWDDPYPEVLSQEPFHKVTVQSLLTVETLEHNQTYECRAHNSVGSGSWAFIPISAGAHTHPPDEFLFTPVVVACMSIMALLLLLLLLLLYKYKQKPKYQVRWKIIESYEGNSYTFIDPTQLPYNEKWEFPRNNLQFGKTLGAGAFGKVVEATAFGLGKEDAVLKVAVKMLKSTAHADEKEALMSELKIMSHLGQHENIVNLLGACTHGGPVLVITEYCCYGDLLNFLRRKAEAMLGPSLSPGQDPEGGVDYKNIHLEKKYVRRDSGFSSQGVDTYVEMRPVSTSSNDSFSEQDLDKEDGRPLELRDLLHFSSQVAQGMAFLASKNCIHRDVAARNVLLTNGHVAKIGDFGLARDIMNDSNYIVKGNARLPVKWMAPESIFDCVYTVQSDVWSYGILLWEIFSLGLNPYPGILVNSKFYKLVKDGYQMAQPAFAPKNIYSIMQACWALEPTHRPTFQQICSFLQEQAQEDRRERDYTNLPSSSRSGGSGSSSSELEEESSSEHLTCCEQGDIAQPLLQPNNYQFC

[8] = target: T3, Testis-specific serine/threonine-protein kinase 4 (Homo sapiens) (UniProt Q6SA08); assay: Inhibition of human recombinant TSSK4 at 15 nM related to control ULK1
T3 sequence (whole entry): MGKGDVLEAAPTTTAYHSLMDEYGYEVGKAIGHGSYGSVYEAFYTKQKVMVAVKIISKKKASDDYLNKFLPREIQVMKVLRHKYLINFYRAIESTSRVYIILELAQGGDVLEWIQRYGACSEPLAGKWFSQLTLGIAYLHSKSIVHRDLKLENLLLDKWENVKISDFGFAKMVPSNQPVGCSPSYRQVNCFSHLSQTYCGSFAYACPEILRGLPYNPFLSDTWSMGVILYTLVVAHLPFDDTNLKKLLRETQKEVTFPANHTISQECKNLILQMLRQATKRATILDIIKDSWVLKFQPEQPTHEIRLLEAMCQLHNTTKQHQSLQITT

[9] = target: Transient receptor potential cation channel subfamily M member 7 (Homo sapiens) (UniProt Q96QT4); assay: Inhibition of human recombinant ChaK1 at 15 nM related to control ULK1
Transient receptor potential cation channel subfamily M member 7 (Homo sapiens), sequence (Q96QT4 whole entry): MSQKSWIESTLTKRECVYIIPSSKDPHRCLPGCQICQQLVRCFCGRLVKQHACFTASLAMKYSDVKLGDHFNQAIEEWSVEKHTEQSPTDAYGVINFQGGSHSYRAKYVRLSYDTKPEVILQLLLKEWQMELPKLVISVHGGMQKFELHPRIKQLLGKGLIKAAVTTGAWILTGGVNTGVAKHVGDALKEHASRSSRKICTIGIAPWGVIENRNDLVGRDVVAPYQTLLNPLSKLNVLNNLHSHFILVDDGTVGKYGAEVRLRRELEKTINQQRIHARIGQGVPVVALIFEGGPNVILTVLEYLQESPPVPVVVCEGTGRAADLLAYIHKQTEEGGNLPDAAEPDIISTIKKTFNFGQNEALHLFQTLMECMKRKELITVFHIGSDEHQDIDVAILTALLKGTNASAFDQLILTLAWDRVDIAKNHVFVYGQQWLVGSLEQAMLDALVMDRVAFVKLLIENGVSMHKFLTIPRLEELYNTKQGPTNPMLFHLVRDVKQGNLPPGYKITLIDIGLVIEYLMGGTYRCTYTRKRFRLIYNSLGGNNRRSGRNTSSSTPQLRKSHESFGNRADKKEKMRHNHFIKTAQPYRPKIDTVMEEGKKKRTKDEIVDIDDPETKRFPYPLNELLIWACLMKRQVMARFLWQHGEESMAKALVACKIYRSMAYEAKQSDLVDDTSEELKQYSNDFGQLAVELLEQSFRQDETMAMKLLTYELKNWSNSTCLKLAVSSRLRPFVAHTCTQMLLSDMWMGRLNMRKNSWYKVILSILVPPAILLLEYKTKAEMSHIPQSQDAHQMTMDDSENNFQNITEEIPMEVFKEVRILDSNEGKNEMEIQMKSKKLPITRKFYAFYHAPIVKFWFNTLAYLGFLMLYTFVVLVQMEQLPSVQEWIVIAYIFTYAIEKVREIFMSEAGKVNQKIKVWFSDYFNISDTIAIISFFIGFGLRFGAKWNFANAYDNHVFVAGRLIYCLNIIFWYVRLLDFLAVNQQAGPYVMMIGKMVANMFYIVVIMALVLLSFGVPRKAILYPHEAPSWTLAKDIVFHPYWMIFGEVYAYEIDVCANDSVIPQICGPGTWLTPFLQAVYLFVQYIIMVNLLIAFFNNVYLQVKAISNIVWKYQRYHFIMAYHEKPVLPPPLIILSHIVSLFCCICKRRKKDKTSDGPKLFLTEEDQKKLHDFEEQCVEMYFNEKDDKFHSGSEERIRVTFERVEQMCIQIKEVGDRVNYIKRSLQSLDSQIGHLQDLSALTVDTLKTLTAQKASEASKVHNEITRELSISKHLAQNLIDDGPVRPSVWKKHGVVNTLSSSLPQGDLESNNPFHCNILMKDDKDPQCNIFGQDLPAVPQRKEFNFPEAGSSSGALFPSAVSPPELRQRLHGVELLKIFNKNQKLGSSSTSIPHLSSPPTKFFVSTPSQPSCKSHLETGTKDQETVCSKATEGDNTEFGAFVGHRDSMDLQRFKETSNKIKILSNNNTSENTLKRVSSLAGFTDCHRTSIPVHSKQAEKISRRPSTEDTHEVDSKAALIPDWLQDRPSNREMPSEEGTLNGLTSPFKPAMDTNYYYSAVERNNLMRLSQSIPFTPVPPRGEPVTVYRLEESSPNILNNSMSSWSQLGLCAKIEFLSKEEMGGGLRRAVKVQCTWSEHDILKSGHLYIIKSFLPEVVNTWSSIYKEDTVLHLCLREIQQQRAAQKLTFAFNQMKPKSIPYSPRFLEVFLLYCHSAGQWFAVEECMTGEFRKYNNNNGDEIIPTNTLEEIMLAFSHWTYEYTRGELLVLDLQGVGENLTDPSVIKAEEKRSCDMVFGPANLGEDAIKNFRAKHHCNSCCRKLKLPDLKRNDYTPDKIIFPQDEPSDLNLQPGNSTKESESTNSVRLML

[10] = target: T4, Ephrin type-B receptor 1 (Homo sapiens) (UniProt P54762); assay: Inhibition of human recombinant EphB1 at 15 nM related to control ULK1
T4 sequence (whole entry): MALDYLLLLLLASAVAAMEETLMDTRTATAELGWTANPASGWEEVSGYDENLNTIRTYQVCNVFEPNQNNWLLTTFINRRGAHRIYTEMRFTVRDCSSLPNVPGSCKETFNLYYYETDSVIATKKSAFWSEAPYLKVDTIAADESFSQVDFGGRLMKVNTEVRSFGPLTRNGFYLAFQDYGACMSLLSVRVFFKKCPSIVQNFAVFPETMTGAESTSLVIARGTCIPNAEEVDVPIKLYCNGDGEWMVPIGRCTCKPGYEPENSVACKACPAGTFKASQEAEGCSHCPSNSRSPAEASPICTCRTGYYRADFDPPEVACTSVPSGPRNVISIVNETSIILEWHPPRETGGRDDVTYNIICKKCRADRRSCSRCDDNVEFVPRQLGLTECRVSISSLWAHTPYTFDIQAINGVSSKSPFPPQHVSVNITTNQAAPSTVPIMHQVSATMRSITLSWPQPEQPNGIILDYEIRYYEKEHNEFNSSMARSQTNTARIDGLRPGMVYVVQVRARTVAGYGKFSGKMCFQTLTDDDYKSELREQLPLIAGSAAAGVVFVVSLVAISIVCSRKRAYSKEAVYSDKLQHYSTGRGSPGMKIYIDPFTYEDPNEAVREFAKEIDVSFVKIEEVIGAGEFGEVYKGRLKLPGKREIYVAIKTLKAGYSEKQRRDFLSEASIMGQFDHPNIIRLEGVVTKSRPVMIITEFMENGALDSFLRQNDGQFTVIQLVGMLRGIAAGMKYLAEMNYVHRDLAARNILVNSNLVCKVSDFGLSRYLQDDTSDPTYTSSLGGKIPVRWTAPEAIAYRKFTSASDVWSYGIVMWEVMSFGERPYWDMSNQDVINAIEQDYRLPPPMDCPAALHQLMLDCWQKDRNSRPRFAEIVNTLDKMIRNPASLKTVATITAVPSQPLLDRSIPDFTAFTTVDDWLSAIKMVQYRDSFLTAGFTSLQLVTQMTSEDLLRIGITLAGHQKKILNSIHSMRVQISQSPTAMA

[11] = target: 5'-AMP-activated protein kinase catalytic subunit alpha-1 (Homo sapiens) (UniProt Q13131); assay: Inhibition of human recombinant AMPKa1 at 40 nM related to control ULK1
5'-AMP-activated protein kinase catalytic subunit alpha-1 (Homo sapiens), sequence (Q13131 whole entry, looked up): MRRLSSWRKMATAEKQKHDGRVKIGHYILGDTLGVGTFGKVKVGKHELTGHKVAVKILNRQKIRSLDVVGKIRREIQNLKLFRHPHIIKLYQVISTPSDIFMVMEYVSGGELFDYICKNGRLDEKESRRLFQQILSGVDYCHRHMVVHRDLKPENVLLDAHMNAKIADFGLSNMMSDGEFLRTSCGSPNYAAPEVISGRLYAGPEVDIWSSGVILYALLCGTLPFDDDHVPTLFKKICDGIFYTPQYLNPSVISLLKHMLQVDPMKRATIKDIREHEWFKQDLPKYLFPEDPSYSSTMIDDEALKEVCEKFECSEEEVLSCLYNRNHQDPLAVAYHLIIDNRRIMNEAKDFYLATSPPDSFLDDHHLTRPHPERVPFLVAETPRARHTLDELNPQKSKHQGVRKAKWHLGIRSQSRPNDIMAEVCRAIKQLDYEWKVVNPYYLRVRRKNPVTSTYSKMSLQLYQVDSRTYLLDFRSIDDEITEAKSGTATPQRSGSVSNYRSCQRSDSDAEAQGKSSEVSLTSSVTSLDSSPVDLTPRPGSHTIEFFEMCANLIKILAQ
Method in brief: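 Radiometric activity assays in a panel of 327 human recombinant kinases, each run in duplicate at one inhibitor concentration. Activity remaining is expressed as percent of vehicle control, and percent inhibition is calculated as 100% minus percent activity remaining.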

[12] = target: Cyclin-dependent kinase 4 (Homo sapiens) (UniProt P11802); assay: Inhibition of human recombinant CDK4 at 40 nM related to control ULK1

fold change (FC) [1]: 0.08
fold change (FC) [2]: 0.38
inhibition [3]: 17%
inhibition [4]: 50%
Structure (SMILES): CNC(=O)c1ccccc1Oc1nc(Nc2cc(OC)c(OC)c(OC)c2)ncc1Br

fold change (FC) [5]: 0.06
inhibition [6]: 0%
inhibition [7]: 17%
fold change (FC) [8]: 0
fold change (FC) [9]: 0.14
fold change (FC) [10]: 0.14
Structure (SMILES): CC(C)[C@H](NC(=O)c1cc(-c2cnn3cc(-c4ccc(OCCN5CCCCC5)cc4)cnc23)cs1)C(F)(F)F

fold change (FC) [11]: 0.11
fold change (FC) [12]: 0
Structure (SMILES): O=C(N[C@@H](C1CC1)C(F)(F)F)c1cc(-c2cnn3cc(-c4ccc(F)cc4)cnc23)cs1
